Rows were chosen to be rich in hits. Some 2.2% of all compounds tested hit in one or more screens of this group.
Diaphorase inh = diaphorase inhibition or chemical oxidation counter-screen; diaphorase resazurin-to-resorufin fluorescence, NADH, 16 min; bacterial (C. kluyveri) enzyme, not human; inhibition, % at 20 µM; actives 0.69% (n = 190,000); AID 1217;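 active = primary screen inhibition at 20 µM above a set limit, cut at about 50% in these data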
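Test system: bacterial diaphorase enzyme (C. kluyveri); Quantity: 0.14 U/mL diaphorase, enzyme working solution; Times: reaction incubation of 16 min at room temperature; Measured by: fluorescence of resorufin formed from resazurin, Ex 544/Em 590 nm; Benchmarks: positive control minus NADH, DMSO neutral control.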
PMI activator = phosphomannose isomerase (human) activation; P34949; purified human PMI, coupled resazurin fluorescence, 20 min; hits give high values; 1 = vehicle control, 0 substrate-free wells; activation factor at 20 µM; actives 0.005% (n = 190,000); AID 1214;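 active = activation factor of 2 or more at 20 µM, relative to plate controls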
Target sequence (P34949 whole entry, looked up): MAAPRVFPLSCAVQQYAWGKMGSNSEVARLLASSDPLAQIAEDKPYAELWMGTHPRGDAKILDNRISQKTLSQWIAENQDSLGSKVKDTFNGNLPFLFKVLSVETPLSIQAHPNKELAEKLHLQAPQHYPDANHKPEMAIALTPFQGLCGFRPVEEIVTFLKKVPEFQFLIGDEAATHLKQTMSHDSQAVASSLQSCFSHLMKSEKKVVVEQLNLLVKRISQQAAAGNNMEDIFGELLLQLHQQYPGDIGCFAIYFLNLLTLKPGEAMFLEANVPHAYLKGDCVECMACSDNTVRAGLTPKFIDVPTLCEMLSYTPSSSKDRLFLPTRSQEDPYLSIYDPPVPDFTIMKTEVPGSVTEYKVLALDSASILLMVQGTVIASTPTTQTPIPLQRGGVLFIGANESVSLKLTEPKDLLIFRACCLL
PMI act hi M6P = PMI (human) activation, high substrate; coupled PMI enzyme assay, resazurin fluorescence, 20 min; hits give high values; 1 = untreated enzyme, 0 = substrate-free blank; activation factor at 20 µM; actives 0.34% (n = 190,000); AID 1216;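 active = activation factor of 2 or more at 20 µM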
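Material: human phosphomannose isomerase with PGI, G6PDH, diaphorase coupling enzymes. Quantity: 15 ng/mL PMI. Medium: HEPES pH 7.4 buffer with MgCl2 and Tween-20. Reagent: Near-saturating mannose-6-phosphate, 1.0 mM. Compound: 20 µM single dose. Times: enzyme reaction with compound 20 min at room temperature. Detection: resorufin fluorescence at Ex 544/Em 590 nm.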
G6PDH CS = counter-screen for G6PDH assay hits: L. mesenteroides G6PDH inhibition; Purified L. mesenteroides G6PDH, diaphorase/resazurin coupled fluorescence, 45 min; inhibition, % at 5 µM; actives 0.12% (n = 200,000); in the data active = inhibition above about 50%
Diaph act CS = activates diaphorase or chemically reduces, flagging diaphorase assay artifacts | Diaphorase/resazurin coupled assay, resorufin fluorescence, 16 min; hits give high values; 1 = vehicle wells, 0 = NADH-free wells | activation factor at 20 µM | actives 0.005% (n = 190,000) | AID 1229;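 active = diaphorase activity raised at least twofold by the compound at 20 µM; inactive = activation factor below 2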
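Assay system: Purified diaphorase enzyme from Clostridium kluyveri | Amount: Enzyme 0.07 U/mL final | Dosing: Compound 20 µM once, DMSO 1% | Timing: 16 min reaction at room temperature | Detection: Fluorescence, excitation 544 nm and emission 590 nm | Evaluation: Higher resorufin formation from activation or reduction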
ROMK primary = modulates human ROMK potassium channel activity; B-score at 10 µM; Tet-inducible ROMK, thallium flux fluorescence; actives lie on both sides; actives 2% (n = 130,000);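 active = signal ratio slope over the read window, or its plate-corrected B-score, at least 3 SD from the plate mean, either direction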;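 also: B-score of the F/F0 ratio slope over 7 to 12 s after thallium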
ROMK hit retest = human ROMK channel modulation, retest confirmation | shares compounds with ROMK primary | ROMK thallium flux, fluorescence ratio; hits give low values | normalized thallium flux (F/F0 slope) at 10 µM | actives 54% (n = 3,000) | AID 1917;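 active = Flux at 10 µM at least 3 SD below or above vehicle control mean in one or both replicates; inconclusive = no clear call, values can overlap the other calls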
Of the large screens only hits and unclear results are named; the others gave an inactive call (follow-up assays come after a bar, where shown).

CC(C)N1CCc2c(sc(NC(=S)NC(=O)c3ccccc3)c2C#N)C1	none (no result: ROMK primary)
CCCCCCCCCC[n+]1cccc2c3ccccc3ccc21	none (no result: ROMK primary) | ROMK hit retest 0.035
Oc1ccc(Cl)cc1C1=NNC(c2ccc(Cl)cc2)C1 (centres undefined)	none (no result: ROMK primary)
C/C(=N\NC(=O)COc1ccc(C)cc1[N+](=O)[O-])c1cccs1	ROMK primary -2.6 | ROMK hit retest inactive
CCc1cccc(NC(=O)CSC2=NS(=O)(=O)c3ccccc32)c1	none (no result: ROMK primary) | ROMK hit retest 0.0594
CCOc1cccc(-c2nnc3n2N=C(c2cc(OC)ccc2OC)CS3)c1	ROMK primary 3.8 | ROMK hit retest inactive
Cc1nc(Cl)sc1C(=O)Nc1cccc2ccccc12	none
O=C(c1cccc2ccccc12)N1CCN(c2ccc([N+](=O)[O-])c(N3CCOCC3)c2)CC1	none (no result: ROMK primary) | ROMK hit retest inactive
C/C(=C\c1ccccc1)C(=O)Nc1nccs1	ROMK primary 1.08 | ROMK hit retest inconclusive
CCOC(=O)C1=C(C)N=C2c3ccccc3C(=O)C2C1c1ccc(Cl)cc1 (centres undefined)	none
CCCCCCCNC(=O)c1ccc(N2CCC3(CC2)OCCO3)c([N+](=O)[O-])c1	none
CCOc1ccc2nc(C)cc(C(=O)O)c2c1	ROMK primary 1.9 | ROMK hit retest inactive
Cc1cc(CNCc2c(C(=O)N3CCCCCCC3)nc3ccc(Cl)cn23)nn1C	ROMK primary 1.93 | ROMK hit retest inactive
CC(=O)c1ccc(NC(=O)NCc2ccc(F)cc2)cc1	none
CCN(CC)S(=O)(=O)c1cccc2cccnc12	none
O=S(NCc1ccccc1)C12CC3CC(CC(C3)C1)C2 (centres undefined)	none
Cc1ccc2nc(NC(=O)C(NS(=O)(=O)c3cccc4nsnc34)C(C)C)sc2c1 (centres undefined)	none (no result: ROMK primary) | ROMK hit retest 0.062
Cc1ccc(NC(=O)Cc2ncc(C(F)(F)F)cc2Cl)cc1Cl	none (no result: ROMK primary) | ROMK hit retest 0.067
N#Cc1ccccc1Sc1ccccc1C(=O)N1CCOCC1	none
COC(=O)/C(=C/c1c[nH]c2ccccc12)[N+](=O)[O-]	ROMK primary -3.8 | ROMK hit retest 0.062
CC1Cc2ccccc2N1C(=O)CN1CCC(C(N)=O)CC1 (centres undefined)	none
CSS(=O)(=O)c1cccc2cccnc12	none (no result: Diaphorase inh, PMI activator, PMI act hi M6P, G6PDH CS, Diaph act CS, ROMK primary) | ROMK hit retest inactive
Cc1ccc2c(c1)N(CC(=O)OCC(=O)NCc1ccccc1)C(=O)CO2	none
C=CCn1c(SCC(=O)Nc2cc3oc4ccccc4c3cc2OC)nnc1-c1cnccn1	none (no result: ROMK primary) | ROMK hit retest 0.065
COc1cc(C2CC(=O)c3cnc(N)nc3C2)cc(OC)c1OC (centres undefined)	ROMK primary 3.9 | ROMK hit retest inactive
CC(C)NC(=O)CC1C(=O)N(Cc2ccccc2)C(C)c2nc3ccccc3n21 (centres undefined)	none
O=C(NCc1nnc(SCC(=O)N2CCCc3ccccc32)o1)c1c(F)cccc1Cl	none
CC(=O)C1(C)OC(N)=C(C#N)C(c2ccccc2)C1(C#N)C#N (centres undefined)	ROMK primary -3.34 | ROMK hit retest inconclusive
Cc1cc(C)c2ccc3c(C)c(C)nc3c2[nH]1	none
O=C(C1CCCO1)N1N=C(c2ccc(Br)cc2)CC1c1ccco1 (centres undefined)	ROMK primary -3.36 | ROMK hit retest 0.0585
O=C(Nc1cc(S(=O)(=O)N2CCCCC2)ccc1Cl)c1ccccc1NS(=O)(=O)c1ccc(F)cc1	none
Cc1ccc(S(=O)(=O)N2CCCN(c3nc4cc(C)ccc4cc3C#N)CC2)cc1	none (no result: ROMK primary) | ROMK hit retest inactive
CC(C)OC(=O)CSc1nnc(CNc2nc(-c3ccccc3)cs2)n1C	ROMK primary -2.68 | ROMK hit retest 0.0621
NC(N)=Nc1nc(-c2ccccc2)c2cc(F)ccc2n1	ROMK primary -3.7 | ROMK hit retest 0.06
CCOC(=O)C1CCN(C(=O)COc2ccc(Br)cc2Br)CC1	none
Cc1ccc(-c2nc3sc(C#N)c(N)n3c(=O)c2C#N)cc1	none
O=C(Nc1ccc2oc(-c3cccnc3)nc2c1)c1ccco1	none (no result: ROMK primary)
CCOc1ccc(C(C)=O)cc1CSC(=N)N	none
COc1ccc(CCn2c(NN)nc3c2c(=O)[nH]c(=O)n3C)cc1	ROMK primary 4.8 (no result: Diaphorase inh, PMI activator, PMI act hi M6P, G6PDH CS, Diaph act CS) | ROMK hit retest inconclusive
COC(=O)/C=C1/SC(=NC(=O)c2ccc(F)cc2)NC1=O	none (no result: Diaphorase inh, PMI activator, PMI act hi M6P, G6PDH CS, Diaph act CS, ROMK primary) | ROMK hit retest 0.048
CCCCOc1ccc(Br)cc1CSC(=N)N	ROMK primary -3.95 | ROMK hit retest 0.0575
Cc1ccc(S(=O)(=O)Nc2ccccc2C(=O)NCc2cccnc2)cc1	ROMK primary 2.8 | ROMK hit retest inactive
COc1ccc(/C=N/NC(=O)c2ccc(O)cc2O)cc1CSc1ccccn1	none (no result: ROMK primary)
COC(=O)C1CCN(c2cnccn2)CC1	none (no result: ROMK primary) | ROMK hit retest inactive
CCn1c(C(=O)N2CCC(C(=O)NCCCSC3CCCCC3)CC2)cc2sccc21	none (no result: ROMK primary) | ROMK hit retest inconclusive
CCOC(=O)NC(=O)COC(=O)c1ccc(Sc2ncn[nH]2)c([N+](=O)[O-])c1	none
CC1=C(C(=O)OC2CCCCC2)C(c2ccco2)C2=C(CC(C)(C)CC2=O)N1 (centres undefined)	none (no result: ROMK primary) | ROMK hit retest inactive
Cc1cccc[n+]1CCCCCCCCCC[n+]1ccccc1C	none (no result: Diaphorase inh, PMI activator, PMI act hi M6P, Diaph act CS)
Cc1ccsc1/C=C(\C#N)C(=O)NCCCN1CCOCC1	none
COc1cccc(CNCCc2c[nH]c3ccccc23)c1OCc1ccccc1	none (no result: ROMK primary) | ROMK hit retest 0.059
COc1ccc(C(=O)CCN2CCN(c3ccccc3F)CC2)cc1	ROMK primary -10 | ROMK hit retest inactive
Cc1nc2ccccc2nc1N/N=C/c1ccc(O)cc1	none (no result: Diaphorase inh, PMI activator, PMI act hi M6P, G6PDH CS, Diaph act CS)
O=C(c1nc2ccc(Cl)cn2c1CNCCn1ccnc1)N1CCCCCCC1	none
CCCCCOc1ccc(CSC(=N)N)cc1[N+](=O)[O-]	none (no result: ROMK primary) | ROMK hit retest 0.0519
CCOC(=O)C1CCN(C(=O)COc2cc(C)c(Br)cc2C)CC1	ROMK primary -4.9 | ROMK hit retest 0.058

Bioassay records (PubChem)
